Source: ChEMBL document CHEMBL5712070, “Discovery of a chemical probe for the L3MBTL3 methyllysine reader domain” (Nat Chem Biol, 2013)
pIC50, pKd: −log10 of the molar value. Activity calls are given as the source filed them. No cut-off for these calls is given here.

What was measured:
[1] = biological target: T1, Lethal(3)malignant brain tumor-like protein 3 (Homo sapiens, UniProt Q96JM7); assay: Binding affinity to L3MBTL3 (unknown origin) by ITC assay
T1 sequence (Q96JM7 whole entry): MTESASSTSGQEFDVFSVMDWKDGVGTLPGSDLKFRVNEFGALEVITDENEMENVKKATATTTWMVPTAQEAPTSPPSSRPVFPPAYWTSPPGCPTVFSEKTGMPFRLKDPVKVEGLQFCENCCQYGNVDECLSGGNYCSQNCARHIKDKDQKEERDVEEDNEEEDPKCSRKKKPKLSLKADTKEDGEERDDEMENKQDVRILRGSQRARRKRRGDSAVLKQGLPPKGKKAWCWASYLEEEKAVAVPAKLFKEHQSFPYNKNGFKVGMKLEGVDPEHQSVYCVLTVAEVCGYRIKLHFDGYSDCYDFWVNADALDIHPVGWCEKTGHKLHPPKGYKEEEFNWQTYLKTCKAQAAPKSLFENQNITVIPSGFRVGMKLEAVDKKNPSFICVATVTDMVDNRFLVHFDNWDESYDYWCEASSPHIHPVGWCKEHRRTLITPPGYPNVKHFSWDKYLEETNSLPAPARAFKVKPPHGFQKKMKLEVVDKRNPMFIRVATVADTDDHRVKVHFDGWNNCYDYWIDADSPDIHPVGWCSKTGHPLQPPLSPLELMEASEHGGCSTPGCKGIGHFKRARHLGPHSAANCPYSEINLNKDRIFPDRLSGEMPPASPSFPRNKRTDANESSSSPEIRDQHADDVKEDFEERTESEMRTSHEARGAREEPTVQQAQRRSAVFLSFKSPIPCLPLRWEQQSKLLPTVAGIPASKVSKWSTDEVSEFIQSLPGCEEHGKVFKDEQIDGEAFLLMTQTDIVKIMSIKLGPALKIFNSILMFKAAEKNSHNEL

[2] = biological target: T2, Lethal(3)malignant brain tumor-like protein 3 (Homo sapiens) (UniProt Q96JM7); assay: Binding affinity to flag-tagged full length L3MBTL3 (unknown origin) expressed in HEK293 cell lysates at 5 nmol by; format: subcellular
T2 sequence (whole entry): T1 sequence (Q96JM7 whole entry)

[3] = biological target: T2, Lethal(3)malignant brain tumor-like protein 3 (Homo sapiens); assay: Inhibition of GFP-3MBT tagged L3MBTL3 (unknown origin) expressed in HEK293 cells assessed as reduction in recovery of fluorescence intensity up to 0.1 mM measured up to 60 secs by FRAP assay; format: cell-based; details: time <= 60.0 sec
Outline: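 FRAP: HEK293 cells transfected with GFP-3MBT; inhibitor treatment 3–6 h; 488 nm laser bleaching then image acquisition every 2 s on laser scanning confocal microscope. Recovery fitted exponentially from 8–10 nuclei per condition; water as control; experiment repeated 3 independent times.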

[4] = biological target: T1, Lethal(3)malignant brain tumor-like protein 3; assay: Binding affinity to GFP-3MBT tagged L3MBTL3 (unknown origin) assessed as diffusion coefficient at 1 uM (reference value: 0.1272 um2/s)
[5] = biological target: T1, Lethal(3)malignant brain tumor-like protein 3; assay: Inhibition of L3MBTL3 (unknown origin) using H4K20me2 peptide by Alpha-Screen methylated histone peptide competition assay
[6] = biological target: T2, Lethal(3)malignant brain tumor-like protein 3 (Homo sapiens); assay: Binding affinity to GFP-3MBT tagged L3MBTL3 (unknown origin) assessed as protein half life at 1 uM
[7] = Cytotoxicity in HEK293T/17 cells assessed as effect on cell viability up to 100 uM incubated for 24 hrs by CellTiter-Glo luminescent cell viability assay; format: toxicity, cell-based; details: human, hek293t/17, 24 h
[8] = biological target: T2, Lethal(3)malignant brain tumor-like protein 3 (Homo sapiens); assay: Inhibition of GFP-3MBT tagged L3MBTL3 (unknown origin) expressed in HEK293 cells assessed as disruption of foci formation at 100 uM by immunofluorescence assay; format: cell-based
Outline: (§1)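 HEK293 cells seeded on coverslips, transfected 16–24 h after seeding with GFP-3MBT or GFP-FLMBT for 48 h; compounds at indicated concentrations for at least 24 h; Hoechst 33342 stain before spinning-disk confocal imaging; foci quantified by % GFP intensity function.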

[9] = biological target: T1, Lethal(3)malignant brain tumor-like protein 3; assay: Binding affinity to GFP-tagged full length L3MBTL3 (unknown origin) assessed as diffusion coefficient at 1 uM (reference value: 0.037549815 um2/s)
[10] = biological target: T2, Lethal(3)malignant brain tumor-like protein 3 (Homo sapiens); assay: Inhibition of GFP-tagged full length L3MBTL3 (unknown origin) expressed in HEK293 cells assessed as disruption of foci formation by immunofluorescence assay; format: cell-based; outline: as §1
[11] = biological target: T2, Lethal(3)malignant brain tumor-like protein 3 (Homo sapiens); assay: Binding affinity to GFP-tagged full length L3MBTL3 (unknown origin) expressed in HEK293 cells assessed as co-localization with full length L3MBTL3; format: cell-based
[12] = biological target: T2, Lethal(3)malignant brain tumor-like protein 3 (Homo sapiens); assay: Binding affinity to GFP-tagged full length L3MBTL3 (unknown origin) expressed in HEK293 cells assessed as increase in protein mobility; format: cell-based

Compound | pKd [1] | Activity [2] | inhibition [3] | Diffusion coefficient [4] | pIC50 [5] | T1/2 [6] | Activity [7] | inhibition [8] | Diffusion coefficient [9] | inhibition [10] | Activity [11] | Activity [12]
O=C(CCCC[C@@H]1SC[C@@H]2NC(=O)N[C@@H]21)NCCOCCOCCOCCOCCOCCOCCOCCOCCOCCOCCOCCNC(=O)c1ccc(Nc2cc(C(=O)N3CCC(N4CCCC4)CC3)ccc2C(=O)N2CCC(N3CCCC3)CC2)cc1 | 6.46 | Active | – | – | – | – | – | – | – | – | – | –
O=C(c1ccc(C(=O)N2CCC(N3CCCCC3)CC2)cc1)N1CCC(N2CCCCC2)CC1 | < 3.82 | – | inactive | 0.124 um2/s | < 5.00 | 8.2 s | Non-Toxic | inactive | 0.036 um2/s | – | – | –
CCN1C(=O)\C(=C/C=C/C=C2/N(CCC(=O)OCOC(C)=O)c3ccc(C(=O)OCOC(C)=O)cc3C2(C)C)C(=O)N(CCC(=O)NCCCCCCNC(=O)c2ccc(Nc3cc(C(=O)N4CCC(N5CCCC5)CC4)ccc3C(=O)N3CCC(N4CCCC4)CC3)cc2)C1=O | – | – | – | – | – | – | – | – | – | inactive | Active | Active
